Test results from ChEMBL document CHEMBL4152256, “Structure-activity relationship of new antimalarial 1-aryl-3-susbtituted propanol derivatives: Synthesis, preliminary toxicity profiling, parasite life cycle stage studies, target exploration, and targeted delivery” (Eur J Med Chem, 2018).
Calls of active or inactive are those of the source. The rule behind the calls is not given here.

Experiments:
Plasmodium falciparum [1] = assay: Antiplasmodial activity against multidrug-resistant Plasmodium falciparum FCR-3 by [3H]-hypoxanthine incorporation assay; format: functional, organism-based, FCR-3/Gambia
Method in brief: (§1)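 Blood-stage P. falciparum 3D7 and FCR-3 were tested by a modified [3H]-hypoxanthine incorporation assay. Chloroquine was the reference in all runs.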

Plasmodium falciparum [2] = assay: Antiplasmodial activity against chloroquine-sensitive Plasmodium falciparum 3D7 by [3H]-hypoxanthine incorporation assay; format: functional, organism-based; method in brief: as §1
[3] = Cytotoxicity against human HepG2A16 cells by MTT assay; format: cell-based
Method in brief: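 MTT viability assay on HepG2-A16 cells, giving CC50 values.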

[4] = Selectivity index, ratio of CC50 for human HepG2A16 cells by MTT assay to IC50 for multidrug-resistant Plasmodium falciparum FCR-3; format: toxicity
Method in brief: (§2)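 HepG2-A16 human hepatoma cells were tested by MTT viability assay to give CC50. Blood-stage activity was measured against the multidrug-resistant P. falciparum FCR-3 strain by [3H]-hypoxanthine incorporation to give IC50. SI = CC50 HepG2 / FCR-3 IC50.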

[5] = Cytotoxicity against human HepG2A16 cells; format: cell-based
[6] = Selectivity index, ratio of CC50 for human HepG2A16 cells to IC50 for multidrug-resistant Plasmodium falciparum FCR-3; format: toxicity; method in brief: as §2
[7] = biological target: T1, HSP90 (Plasmodium falciparum 3D7) (UniProt Q8IL32); assay: Binding affinity to Plasmodium falciparum HSP90 nucleotide binding domain at 0.5 mM by SYPRO orange dye based DSF analysis
T1 sequence (whole entry): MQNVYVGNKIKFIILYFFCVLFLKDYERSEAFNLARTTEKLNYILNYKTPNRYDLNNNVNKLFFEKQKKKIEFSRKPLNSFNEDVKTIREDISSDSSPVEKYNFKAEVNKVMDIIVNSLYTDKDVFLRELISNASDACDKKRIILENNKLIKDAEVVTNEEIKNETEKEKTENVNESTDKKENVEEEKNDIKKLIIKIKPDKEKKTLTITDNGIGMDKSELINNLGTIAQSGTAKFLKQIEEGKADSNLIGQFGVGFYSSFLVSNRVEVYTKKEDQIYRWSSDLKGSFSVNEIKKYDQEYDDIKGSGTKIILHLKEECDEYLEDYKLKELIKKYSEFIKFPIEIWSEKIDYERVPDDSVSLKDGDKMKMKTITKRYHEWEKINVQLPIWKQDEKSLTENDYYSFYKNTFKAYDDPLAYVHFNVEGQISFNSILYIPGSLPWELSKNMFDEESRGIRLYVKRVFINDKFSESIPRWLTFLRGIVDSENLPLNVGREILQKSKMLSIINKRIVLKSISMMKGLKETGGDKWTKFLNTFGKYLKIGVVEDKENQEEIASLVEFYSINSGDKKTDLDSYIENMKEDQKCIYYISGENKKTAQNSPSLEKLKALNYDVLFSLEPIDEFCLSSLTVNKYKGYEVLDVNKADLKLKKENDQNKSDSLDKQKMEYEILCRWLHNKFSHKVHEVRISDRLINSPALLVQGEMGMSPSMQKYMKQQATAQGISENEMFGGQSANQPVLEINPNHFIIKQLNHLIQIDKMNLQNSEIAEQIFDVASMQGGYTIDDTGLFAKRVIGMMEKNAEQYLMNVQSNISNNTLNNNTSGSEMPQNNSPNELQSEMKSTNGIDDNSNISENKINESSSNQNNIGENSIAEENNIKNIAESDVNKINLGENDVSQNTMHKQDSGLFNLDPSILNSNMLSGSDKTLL
Method in brief: (§3)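 Recombinant P. falciparum Hsp90 or GRP94 nucleotide-binding domain (0.05–0.2 mg/mL, optimized per protein) in 25 mM HEPES pH 7.5, 250 mM NaCl. Compound final concentration was 0.5 mM, with SYPRO Orange at 1:1000. Samples were heated from 18 to 90 °C at 1 °C/min. Tm was taken as the Boltzmann-fit inflection point. ΔTm = Tm with ligand minus Tm without, and shifts beyond ±1 °C were counted significant.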

Plasmodium falciparum [8] = assay: Binding affinity to Plasmodium falciparum GRP94 nucleotide binding domain at 0.5 mM by SYPRO orange dye based DSF analysis; method in brief: as §3
[9] = biological target: T1, HSP90 (Plasmodium falciparum 3D7); assay: Binding affinity to Plasmodium falciparum HSP90 nucleotide binding domain by SPR analysis
Method in brief: (§4)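 Purified PfHsp90 and PfGRP94 nucleotide-binding domains were amine-coupled to a CM5 chip (3000 and 7000 RU, respectively), with a blank reference surface. Seven compound concentrations (0.4 nM–1 mM) were injected in triplicate at 30 µL/min, 25 °C, in random order. Running buffer: 10 mM HEPES pH 7.4, 150 mM NaCl, 0.005% P20, 1% DMSO, 2 mM MgCl2. Kd came from double-referenced sensorgrams.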

Plasmodium falciparum [10] = assay: Binding affinity to Plasmodium falciparum GRP94 nucleotide binding domain by SPR analysis; method in brief: as §4
Plasmodium berghei = assay: Antiplasmodial activity against Plasmodium berghei ANKA infected in mouse assessed as inhibition of parasitemia at 50 mg/kg/day, po for 4 consecutive days starting from 2 hrs post infection by MSF assay relative to control; format: functional
Method in brief: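 Swiss male mice (20 ± 2 g) infected ip with 10^7 P. berghei ANKA parasitized cells (day 0). Five per group dosed orally 2 h after infection and daily on days 0–3. Test compounds at 50 mg/kg/day in water:DMSO; chloroquine diphosphate at 3 mg/kg/day; vehicle controls. Parasitemia measured on day 4 by MSF assay; survival checked daily.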

Structure (SMILES)	IC50 (Plasmodium falciparum [1]) [µM]	IC50 (Plasmodium falciparum [2]) [µM]	CC50 [3] [µM]	Ratio CC50/IC50 [4]	CC50 ([5]; HepG2A16 cells) [µM]	selectivity ratio ([6]; HepG2A16 cells, read-out: Ratio CC50/IC50)	Activity [7]	Activity (Plasmodium falciparum [8])	Activity [9]	Activity (Plasmodium falciparum [10])	Ratio CC50/IC50 [6]	inhibition (Plasmodium berghei)	CC50 [5] [µM]
OC(CCN1CCN(c2ccccc2C(F)(F)F)CC1)c1ccc(F)c2ccccc12 (single isomer, unassigned; (+))	0.21	0.54	10.8	51	36.1	172	–	–	–	–	–	–	–
O=[N+]([O-])c1ccc(N2CCC(NCCC(O)c3ccc(F)c4ccccc34)CC2)c(C(F)(F)F)c1 (stereo in doubt; 8)	–	–	–	–	–	–	inactive	inactive	inactive	inactive	–	–	–
COc1ccccc1N1CCN(CCC(O)c2ccc(F)cc2)CC1 (single isomer, unassigned; (+))	12.2	28.7	96	8	> 145	–	–	–	–	–	> 11.8	–	–
OC(CCN1CCN(c2ccccc2C(F)(F)F)CC1)c1ccc(F)c2ccccc12 (stereo in doubt; 55)	–	–	–	–	–	–	inactive	inactive	inactive	inactive	–	inactive	–
Nc1ncnc2c1ncn2[C@@H]1O[C@H](COP(=O)(O)OP(=O)(O)O)[C@@H](O)[C@H]1O	–	–	–	–	–	–	Active	Active	–	–	–	–	–
COc1ccccc1N1CCN(CCC(O)c2ccc(F)cc2)CC1 (stereo in doubt; 66)	–	–	–	–	–	–	inactive	inactive	inactive	inactive	–	–	–
OC(CCN1CCN(c2ccccc2C(F)(F)F)CC1)c1ccc(F)c2ccccc12 (single isomer, unassigned; (-))	0.2	0.88	18.2	91	–	–	–	–	–	–	308	–	61.5
O=[N+]([O-])c1ccc(N2CCC(NCCC(O)c3ccc(F)c4ccccc34)CC2)c(C(F)(F)F)c1 (single isomer, unassigned; (+))	0.19	0.48	38.3	201	–	–	–	–	–	–	420	–	37.6
COc1ccccc1N1CCN(CCC(O)c2ccc(F)cc2)CC1 (single isomer, unassigned; (-))	0.66	1.24	14.3	22	–	–	–	–	–	–	> 219.9	–	–
Nc1ncnc2c1ncn2[C@@H]1O[C@H](COP(=O)(O)OP(=O)(O)OP(=O)(O)O)[C@@H](O)[C@H]1O	–	–	–	–	–	–	Active	Active	–	–	–	–	–
N#Cc1ccc(N2CCC(NCCC(O)c3ccc(F)c4ccccc34)CC2)c(C(F)(F)F)c1 (stereo in doubt; (-)-72)	0.39	0.28	11	28	–	–	–	–	–	–	11	–	27.8
N#Cc1ccc(N2CCC(NCCC(O)c3ccc(F)c4ccccc34)CC2)c(C(F)(F)F)c1 (single isomer, unassigned; (+))	0.65	5.72	18.8	29	–	–	–	–	–	–	58	–	79.9
O=[N+]([O-])c1ccc(N2CCC(NCCC(O)c3ccc(F)c4ccccc34)CC2)c(C(F)(F)F)c1 (single isomer, unassigned; (-))	0.87	1.79	20	23	–	–	–	–	–	–	32	–	4.13
N#Cc1ccc(N2CCC(NCCC(O)c3ccc(F)c4ccccc34)CC2)c(C(F)(F)F)c1 (stereo in doubt; 72)	–	–	–	–	–	–	inactive	inactive	inactive	inactive	–	–	–
